Compound activity as filed in PubChem BioAssay.
Hits are enriched below; roughly 2.3% of the tested compounds scored in any of these assays.
TRPC4 agonist = opens the mouse TRPC4 cation channel | Q9QUQ5 | HEK293 TRPC4beta/mu-opioid, Fluo4 calcium fluorescence; hits give high values | B-score at 10 µM | actives 0.49% (n = 310,000) | AID 2237;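 active = B-score above 5 SD of library B-scores, and initial fluorescence ratio not above library mean plus 5 SD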;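 note: positive B-score marks a calcium rise read as TRPC4 activation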
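System – HEK293 cells stably co-expressing mouse TRPC4beta and mu-opioid receptor · Signal – Fluo4 calcium-sensitive dye fluorescence, kinetic, 1 Hz baseline · Benchmarks – buffer (low) and maximal DAMGO (high) · Read-out – B score of integrated fluorescence ratio per well · Incubation – dye loading 45 min room temperature, 110 s kinetic read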
TRPC4 potent = TRPC4 (mouse) allosteric potentiation. Q9QUQ5. HEK293 TRPC4beta/mu-opioid, DAMGO EC20, Fluo-4 Ca2+ flux; hits give high values. B-score at 10 µM. actives 0.42% (n = 310,000);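 active = B-score of calcium response area above 5 SD of library B-scores, with initial fluorescence ratio within 5 SD of library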;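 note: B-score of integrated fluorescence ratio over time as area under calcium response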
TRPC6 inhibitor = inhibitors of mouse TRPC6 channel. Q61143. HEK293-TRPC6, membrane potential dye, ACh-evoked depolarization; hits give low values. B-score at 10 µM. actives 1.1% (n = 310,000). AID 2553;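 active = B-score under library mean minus 3 SD, initial fluorescence not abnormally high, positive integrated signal ratio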;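 note: B-score derived from integrated fluorescence ratio over the kinetic read; more negative B-score means stronger inhibition of depolarization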
TRPC6 act = activates the mouse TRPC6 cation channel; Q61143; HEK293-TRPC6 membrane potential dye fluorescence; hits give high values; B-score at 10 µM; actives 0.13% (n = 310,000);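 active = B-score of the integrated fluorescence ratio above library mean plus 3 SD, and starting fluorescence ratio within library mean plus 5 SD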;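 note: higher score means more depolarization so channel activation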
TRPC4 inh = inhibitors of mouse TRPC4 channel; Q9QUQ5; HEK293 TRPC4beta/mu-opioid, DAMGO-evoked Fluo4 calcium flux; hits give low values; B-score at 10 µM; actives 0.39% (n = 300,000);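 active = B-score over 3 SD under the library average, no early fluorescence shift, positive overall ratio signal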
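Assay system: HEK293 cells with stable TRPC4beta plus mu-opioid receptor expression; Probe or stimulus: DAMGO in two steps, submaximal then maximal; Dosing: single-point compound dosing; Measured by: Fluo4 calcium-dye fluorescence, kinetic read; Read-out basis: B score from integrated Fluo4 fluorescence ratio.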
An asterisk follows results filed as active; i = inactive.

SMILES | TRPC4 agonist | TRPC4 potent | TRPC6 inhibitor | TRPC6 act | TRPC4 inh
COC(=O)[C@@]1(Cc2ccc(F)cc2)[C@H]2c3cc(C(=O)N(C)C)n(CCc4ccccn4)c3C[C@H]2CN1C(=O)c1ccccc1 | 143* | i | i | i | i
COc1ccc(/C=N/Nc2cc(C)nc(-n3nc(C)cc3C)n2)cc1 | i | 19* | i | i | i
CC(=O)n1cc([C@H]2C=C(C(=O)NCc3ccccc3)O[C@@H](OCc3ccc(CO)cc3)C2)c2ccccc21 | 244* | i | i | i | i
CCCN(CC(=O)Nc1ccc(Cl)cc1Cl)C(=O)c1ccc(=O)[nH]c1 | i | i | i | i | i
CCCCN1CCc2c([nH]c3ccccc23)C1=O | i | i | i | i | i
Cc1cccc(OCCN2CCOCC2)c1C | i | i | i | i | i
Cc1cc(C)c(C)c(OCCN2CCOCC2)c1 | i | 10* | i | i | i
O=C(N/N=C/c1cc([N+](=O)[O-])cc(Br)c1O)C12CC3CCC(CC(C3)C1)C2 | 136* | i | i | i | i
COc1ccccc1CC(=O)N1CCN(S(=O)(=O)c2ccccc2)CC1 | i | 20* | i | i | i
O=S1(=O)CC(O)C(NCCO)C1 (centres undefined) | i | i | i | i | i
CCN(CC)c1nc(N2CCOCC2)nc2ccccc12 | i | i | i | i | -6*
OC(CNCCc1ccccc1)COc1ccc(OCC(O)CNCCc2ccccc2)cc1 (centres undefined) | i | 22* | i | i | i
CCOc1ccccc1CN1CCN(Cc2cccc3nonc23)CC1CCO (centres undefined) | i | i | i | i | -6*
O=C(NNS(=O)(=O)c1ccccc1)Nc1ccc(F)cc1 | i | i | i | i | i
O=C(NCCN1CCOCC1)c1cc2sccc2n1Cc1ccc(F)cc1 | i | i | i | i | -7*
CCSc1ncccc1-c1nc2ccccc2[nH]1 | i | i | i | i | -7*
CCCCN(CCCC)CCNC(=O)CN1C(=O)CSc2ccc(S(=O)(=O)N3CCOCC3)cc21 | i | i | i | i | i
O=C(CCN1CCN(C/C=C/c2ccccc2)CC1)Nc1ccc(Cl)cc1 | i | i | i | i | i
Cc1ccc(SCCNC(=S)Nc2ccccc2)cc1 | i | i | i | i | i
Cc1cccc(OCCOCCN2CCNCC2)c1C | 133* | i | i | i | i
OCCN(CC#CC(O)(c1ccccc1)c1cccc(F)c1)CCO (centres undefined) | i | i | i | i | i
Cc1ccc(-n2c(-c3ccco3)nc3nc4ccccc4nc32)cc1 | i | i | i | i | i
CCN1CCN(c2ccc(S(=O)(=O)N3CCOCC3)cc2NC(=O)c2ccccc2OC(F)F)CC1 | 131* | i | i | i | i
C/C(=N/NC(N)=S)c1ccc(Br)s1 | i | i | i | i | i
CCOc1ccc(-c2cc(NC(=O)c3c(F)cccc3F)c(C(=O)O)s2)cc1 | i | i | i | i | -5*
SMILES | TRPC4 agonist | TRPC4 potent | TRPC6 inhibitor | TRPC6 act | TRPC4 inh
Cc1nn(CC(=O)O)c(C)c1C | i | i | i | i | i
COc1cccc(/C=N/NC(=O)c2c(C)nc3ccc(Cl)cn23)c1O | i | i | i | i | i
CC(=O)Nc1c(-c2ccccc2)nc2ccc(Cl)cn12 | i | i | i | i | i
O=C(NC(Nc1nc2ccc([N+](=O)[O-])cc2s1)(C(F)(F)F)C(F)(F)F)c1ccccc1Cl | i | i | -6.93* | 14* | i
CCn1cnc2cc(NCc3ccncc3)ccc21 | i | i | i | i | i
COc1cc([N+](=O)[O-])cc(/C=C2/SC(=S)N(Cc3ccccc3)C2=O)c1O | i | i | -6.31* | i | i
COc1ccc(OC)c(Nc2cc(C)nc3nc(C)nn23)c1 | i | i | i | i | i
COCCn1c(=N)c(C(=O)NCCc2ccccc2)cc2c(=O)n3cccc(C)c3nc21 | i | i | i | i | i
CCCCN(CC)CCCNC(=O)CN1C(=O)CSc2ccc(S(=O)(=O)N3CCOCC3)cc21 | 55* | i | i | i | i
Cc1cc(/C=C2/C(=N)N3C(=NC2=O)SN=C3S(C)(=O)=O)c(C)n1-c1ccccc1F | i | i | i | i | -6*
CC(C)CNC(=O)c1ccccc1NC(=O)/C=C/c1cccc([N+](=O)[O-])c1 | i | i | i | i | i
Nc1nc2ccccc2n1CCOc1ccc(Cl)cc1 | i | i | i | i | -7*
CCOC(=O)c1cnc2c(Cl)c(Cl)ccc2c1NCCN1CCOCC1 | i | i | i | i | i
O=C(Nc1cccc([N+](=O)[O-])c1)NC1CCCCCCC1 | i | i | i | i | i
COc1ccc(C(=O)Nc2ccccc2N2CCCC2)cc1 | i | i | i | i | i
CCC(=O)N1N=C(c2ccccc2)CC1c1ccccc1 (centres undefined) | i | i | i | i | i
NC(=O)CNC(=O)[C@@H]1CC2(CC(c3ccccc3)=NO2)CN1C(=O)c1ccc(Br)cc1 (some centres undefined) | i | i | i | i | i
C=CCc1ccccc1OCC(O)CN1CCN(c2ccccc2OC)CC1 (centres undefined) | i | i | i | i | -6*
Cc1ccc(-c2nnn(CC(=O)N(Cc3ccco3)C(C(=O)NC3CCCC3)c3cccs3)n2)o1 (centres undefined) | i | i | i | i | i
CCOc1ccc(CC(=O)Nc2ccc(-c3ccc4nnc(C)n4n3)cc2)cc1 | i | i | i | i | i
C/C(N)=C(/C#N)C(=O)COC(=O)c1ccncc1 | i | i | i | i | i
Cc1cccc(NC(=O)Nc2cc(C)cc(C)n2)c1 | i | i | i | i | i
Cc1nc2ccc(C(=O)O)cc2c2c1CC(CN)O2 (centres undefined) | i | i | i | i | i
